Assay results reported in ChEMBL document CHEMBL4368873, “Novel O-methyl goniofufurone and 7-epi-goniofufurone derivatives: synthesis, in vitro cytotoxicity and SAR analysis” (Medchemcomm, 2018).
The source made the active and inactive calls. The calls are words filed in the database; no cut-off is given here.

Columns and labels:
K562 [1] = assay: Up regulation of cleaved PARP expression in human K562 cells at IC50 measured after 72 hrs by Western blot analysis; type: functional, cell-based
K562 [2] = assay: Up regulation of Bcl-2 expression in human K562 cells at IC50 measured after 72 hrs by Western blot analysis; type: functional, cell-based
K562 [3] = assay: Cell cycle arrest in human K562 cells assessed as accumulation at sub-G1 phase at IC50 after 72 hrs by propidium iodide staining based flow cytometry (reference value: 1.84%); type: functional
MRC5 = assay: Cytotoxicity against human MRC5 cells assessed as inhibition of cell growth after 72 hrs by MTT assay; type: cell-based; settings: MRC5, 72 h
MDA-MB-231 [4] = assay: Cytotoxicity against human MDA-MB-231 cells assessed as inhibition of cell growth after 72 hrs by MTT assay; type: functional, cell-based; settings: MDA-MB-231, 72 h
K562 [5] = assay: Induction of apoptosis in human K562 cells assessed as necrotic cells at IC50 after 72 hrs by Annexin V-FITC/propidium iodide staining based flow cytometry relative to control; type: functional
Method in brief: (§1)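 K562 cells seeded at 5 × 10⁵ per well, treated 72 h at each compound's IC₅₀ level. Viability was checked by trypan blue exclusion. Viable cells were double-stained with Annexin V-FITC and propidium iodide and analysed by flow cytometry. Results are given as specific apoptosis or specific necrosis (%) relative to untreated cells.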

K562 [6] = assay: Induction of apoptosis in human K562 cells assessed as apoptotic cells at IC50 after 72 hrs by Annexin V-FITC/propidium iodide staining based flow cytometry relative to control; type: functional; method in brief: as §1
K562 [7] = assay: Cell cycle arrest in human K562 cells assessed as accumulation at S phase at IC50 after 72 hrs by propidium iodide staining based flow cytometry (reference value: 26.52%); type: functional
K562 [8] = assay: Cell cycle arrest in human K562 cells assessed as accumulation at G2/M phase at IC50 after 72 hrs by propidium iodide staining based flow cytometry (reference value: 24.13%); type: functional
K562 [9] = assay: Cell cycle arrest in human K562 cells assessed as accumulation at G0/G1 phase at IC50 after 72 hrs by propidium iodide staining based flow cytometry (reference value: 47.51%); type: functional
K562 [10] = assay: Up regulation of Bax expression in human K562 cells at IC50 measured after 72 hrs by Western blot analysis; type: functional, cell-based
HL-60 = assay: Cytotoxicity against human HL60 cells assessed as inhibition of cell growth after 72 hrs by MTT assay; type: functional, cell-based; settings: HL-60, 72 h
Method in brief: (§2)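 Exponentially growing cells were exposed 72 h to compounds diluted from a 10 mM DMSO stock into serum-free medium. Growth was read by colorimetric MTT. Leukaemia/lymphoma lines (K562, HL-60, Jurkat, Raji) were grown in RPMI 1640; MCF-7, MDA-MB 231, HeLa, A549 and normal MRC-5 fibroblasts in DMEM; 37 °C, 5% CO2.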

MCF7 = assay: Cytotoxicity against human MCF7 cells assessed as inhibition of cell growth after 72 hrs by MTT assay; type: functional, cell-based; settings: MCF7, 72 h; method in brief: as §2
K562 [11] = assay: Up regulation of Caspase-3 precursor expression in human K562 cells at IC50 measured after 72 hrs by Western blot analysis; type: functional, cell-based
Jurkat = assay: Cytotoxicity against human Jurkat cells assessed as inhibition of cell growth after 72 hrs by MTT assay; type: functional, cell-based; method in brief: as §2
K562 [12] = assay: Up regulation of active Caspase-3 expression in human K562 cells at IC50 measured after 72 hrs by Western blot analysis; type: functional, cell-based
A549 [13] = assay: Cytotoxicity against human A549 cells assessed as inhibition of cell growth after 72 hrs by MTT assay; type: functional, cell-based; settings: A549, 72 h
Raji = assay: Cytotoxicity against human Raji cells assessed as inhibition of cell growth after 72 hrs by MTT assay; type: functional, cell-based
K562 [14] = assay: Cytotoxicity against human K562 cells assessed as inhibition of cell growth after 72 hrs by MTT assay; type: functional, cell-based; settings: K562, 72 h
HeLa = assay: Cytotoxicity against human HeLa cells assessed as inhibition of cell growth after 72 hrs by MTT assay; type: functional, cell-based
K562 [15] = assay: Cell cycle arrest in human K562 cells assessed as increase in accumulation at sub-G1 phase at IC50 after 72 hrs by propidium iodide staining based flow cytometry relative to control; type: functional
K562 [16] = assay: Down regulation of Bcl-2 expression in human K562 cells at IC50 measured after 72 hrs by Western blot analysis; type: functional, cell-based
K562 [17] = assay: Down regulation of Bax expression in human K562 cells at IC50 measured after 72 hrs by Western blot analysis; type: functional, cell-based
MDA-MB-231 [18] = assay: Potency index, ratio of doxorubicin IC50 to test compound IC50 for human MDA-MB-231 cells; type: functional
A549 [19] = assay: Potency index, ratio of doxorubicin IC50 to test compound IC50 for human A549 cells; type: functional

O=C1C[C@H]2O[C@H]([C@H](O)c3ccccc3)[C@H](O)[C@H]2O1
Activity (K562 [1]): Active | Activity (K562 [2]): Active | Activity (K562 [3]): 2.16% | IC50 (MRC5): > 100 µM | IC50 (MDA-MB-231 [4]): 75.3 µM | Activity (K562 [5]): -0.31% | Activity (K562 [6]): -0.36% | Activity (K562 [7]): 21.03% | Activity (K562 [8]): 24.34% | Activity (K562 [9]): 52.47% | Activity (K562 [10]): Active | IC50 (HL-60): > 100 µM

CO[C@@H]1[C@H]2OC(=O)C[C@H]2O[C@@H]1[C@H](OC)c1ccccc1
IC50 (MCF7): > 100 µM | Activity (K562 [11]): Active | Activity (K562 [1]): Active | IC50 (Jurkat): 2.36 µM | Activity (K562 [2]): Active | Activity (K562 [3]): 6.36% | IC50 (MRC5): > 100 µM | IC50 (MDA-MB-231 [4]): 1.36 µM | Activity (K562 [5]): 0.11% | Activity (K562 [6]): 4.32% | Activity (K562 [12]): Active | Activity (K562 [7]): 20.48% | IC50 (A549 [13]): 26.3 µM | IC50 (Raji): 12.4 µM | Activity (K562 [8]): 28.3% | IC50 (K562 [14]): 14.7 µM | Activity (K562 [9]): 44.86% | IC50 (HeLa): 56.4 µM | Activity (K562 [10]): Active | fold change (FC) (K562 [15]): 3.5 | IC50 (HL-60): 2.21 µM

CO[C@@H]1[C@H]2OC(=O)C[C@H]2O[C@@H]1[C@H](O)c1ccccc1
IC50 (MCF7): 4.04 µM | Activity (K562 [1]): Active | IC50 (Jurkat): 24.9 µM | Activity (K562 [3]): 1.82% | IC50 (MRC5): > 100 µM | IC50 (MDA-MB-231 [4]): 28.6 µM | Activity (K562 [5]): -0.54% | Activity (K562 [6]): 2.69% | Activity (K562 [7]): 26.52% | IC50 (A549 [13]): 23.6 µM | IC50 (Raji): 8.69 µM | Activity (K562 [8]): 24.32% | IC50 (K562 [14]): 5.36 µM | Activity (K562 [16]): Active | Activity (K562 [9]): 47.34% | IC50 (HeLa): 8.63 µM | Activity (K562 [10]): Active | IC50 (HL-60): 25 µM

CO[C@@H]1[C@H]2OC(=O)C[C@H]2O[C@@H]1[C@@H](O)c1ccccc1
IC50 (MCF7): 12.7 µM | Activity (K562 [17]): Active | Activity (K562 [1]): Active | IC50 (Jurkat): 15.5 µM | Activity (K562 [3]): 28.67% | IC50 (MRC5): > 100 µM | IC50 (MDA-MB-231 [4]): 35.2 µM | Activity (K562 [5]): 2.57% | Activity (K562 [6]): 55.48% | Activity (K562 [7]): 15.08% | IC50 (A549 [13]): 38.2 µM | IC50 (Raji): 12.2 µM | Activity (K562 [8]): 21.21% | IC50 (K562 [14]): 8.45 µM | Activity (K562 [16]): Active | Activity (K562 [9]): 35.04% | IC50 (HeLa): 11 µM | fold change (FC) (K562 [15]): 15.5 | IC50 (HL-60): 18.9 µM

CO[C@@H]1[C@H]2OC(=O)C[C@H]2O[C@@H]1[C@@H](OC)c1ccccc1
IC50 (MCF7): > 100 µM | Activity (K562 [11]): Active | Activity (K562 [1]): Active | IC50 (Jurkat): 1.69 µM | Activity (K562 [2]): Active | Activity (K562 [3]): 2.4% | IC50 (MRC5): 87.6 µM | IC50 (MDA-MB-231 [4]): 2.65 µM | Activity (K562 [5]): -0.44% | Activity (K562 [6]): 1.7% | Activity (K562 [7]): 22.66% | IC50 (A549 [13]): 25.1 µM | IC50 (Raji): 10.5 µM | Activity (K562 [8]): 26.35% | IC50 (K562 [14]): 9.24 µM | Activity (K562 [9]): 48.59% | IC50 (HeLa): 89.3 µM | Activity (K562 [10]): Active | IC50 (HL-60): 4.36 µM

CO[C@@H]1[C@H]2OC(=O)C[C@H]2O[C@@H]1C(O)(c1ccccc1)c1ccccc1
IC50 (MCF7): 11.4 µM | Activity (K562 [11]): Active | Activity (K562 [1]): Active | IC50 (Jurkat): 9.79 µM | Activity (K562 [2]): Active | Activity (K562 [3]): 10.13% | IC50 (MRC5): > 100 µM | IC50 (MDA-MB-231 [4]): 51 µM | Activity (K562 [5]): 8.73% | Activity (K562 [6]): 33.41% | Activity (K562 [12]): Active | Activity (K562 [7]): 17.77% | IC50 (A549 [13]): 15.1 µM | IC50 (Raji): 18.9 µM | Activity (K562 [8]): 28.75% | IC50 (K562 [14]): 28.7 µM | Activity (K562 [9]): 43.35% | IC50 (HeLa): 12.6 µM | Activity (K562 [10]): Active | fold change (FC) (K562 [15]): 5.5 | IC50 (HL-60): 2.36 µM

CO[C@@H](c1ccccc1)[C@H]1O[C@@H]2CC(=O)O[C@@H]2[C@H]1O
IC50 (MCF7): > 100 µM | Activity (K562 [17]): Active | Activity (K562 [1]): Active | IC50 (Jurkat): 12.6 µM | Activity (K562 [3]): 6.03% | IC50 (MRC5): > 100 µM | IC50 (MDA-MB-231 [4]): 0.13 µM | Activity (K562 [5]): 0.55% | Activity (K562 [6]): 11.17% | Activity (K562 [7]): 19.68% | IC50 (A549 [13]): 5.31 µM | IC50 (Raji): 21.1 µM | Activity (K562 [8]): 20.9% | IC50 (K562 [14]): 11.5 µM | Activity (K562 [16]): Active | Activity (K562 [9]): 53.39% | IC50 (HeLa): 8.46 µM | fold change (FC) (K562 [15]): 3 | IC50 (HL-60): 1.63 µM

CO[C@H](c1ccccc1)[C@H]1O[C@@H]2CC(=O)O[C@@H]2[C@H]1O
IC50 (MCF7): > 100 µM | Activity (K562 [17]): Active | Activity (K562 [1]): Active | IC50 (Jurkat): 15.6 µM | Activity (K562 [3]): 2.4% | IC50 (MRC5): > 100 µM | IC50 (MDA-MB-231 [4]): 0.064 µM | Activity (K562 [5]): -0.5% | Ratio IC50 (MDA-MB-231 [18]): 1.5 | Activity (K562 [6]): -0.27% | Activity (K562 [7]): 20.61% | IC50 (A549 [13]): 2.64 µM | IC50 (Raji): 15.6 µM | Activity (K562 [8]): 24.89% | IC50 (K562 [14]): 7.95 µM | Activity (K562 [16]): Active | Ratio IC50 (A549 [19]): 2 | Activity (K562 [9]): 52.09% | IC50 (HeLa): 5.64 µM | IC50 (HL-60): 2.96 µM

CO[C@@H]1[C@H]2OC(=O)C[C@H]2O[C@@H]1C(=O)c1ccccc1
IC50 (MCF7): 3.44 µM | Activity (K562 [11]): Active | Activity (K562 [1]): Active | IC50 (Jurkat): 8.97 µM | Activity (K562 [2]): Active | Activity (K562 [3]): 1.33% | IC50 (MRC5): > 100 µM | IC50 (MDA-MB-231 [4]): 41 µM | Activity (K562 [5]): -0.59% | Activity (K562 [6]): 2.1% | Activity (K562 [7]): 23.68% | IC50 (A549 [13]): 2.58 µM | IC50 (Raji): 25.6 µM | Activity (K562 [8]): 29.53% | IC50 (K562 [14]): 22.5 µM | Ratio IC50 (A549 [19]): 2 | Activity (K562 [9]): 45.46% | IC50 (HeLa): 6.39 µM | Activity (K562 [10]): Active | IC50 (HL-60): 11.2 µM
